Data on 19 molecules can be found in ChEMBL document CHEMBL2311408, “Inhibition of norovirus 3CL protease by bisulfite adducts of transition state inhibitors” (Bioorg Med Chem Lett, 2013).

The nature of series [1]: Cytotoxicity against human HG23 cells up to 320 uM. The format is cell-based.
Series [2] in a line: Aqueous stability of the compound assessed as compound hydration in DMSO/water after 5 mins by Mass spectrometry. The format is physicochemical. The essentials:
(§1)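 The bisulfite adduct was placed in water. The species present (intact bisulfite adduct or hydrated aldehyde) were examined after 5 min of exposure and again after 24 h.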

The test system of the next series is Norovirus. Put plainly: Antiviral activity against Norovirus infected in human HG23 cells. The format is functional. The conditions noted are these: read-out: ED50 (the source's name). The essentials: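 Norovirus replicon-bearing cells, with inhibition of viral replication reported as ED50 in μM.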
Series [3] is described as follows: Inhibition of Norovirus recombinant 3CL protease using Edans-EPDFHLQGPEDLAK-Dabcyl as substrate for 30 mins by fluorometry.
A short description of series [4]: Aqueous stability of the compound in DMSO/water after 24 hrs by Mass spectrometry. The format is physicochemical. In a few lines: as §1
Series [5] is described as follows: Stability of the compound in buffer solution at pH 7.4 assessed as formation of aldehyde form of compound within 1 hr. As to conditions: pH 7.4, 1 h. The format is physicochemical. The essentials:
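The bisulfite adduct was placed in buffer solution at pH 7.4. Over about one hour, it was followed for dissociation to the free aldehyde and for hydration of that aldehyde.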

Molecules are shown by their SMILES.

As for `CC(C)C[C@H](NC(=O)OCc1ccccc1)C(=O)N[C@H](C=O)CC1CCNC1=O` (stereo partly specified), the Activity entry in series [1] was “Non-toxic”. The Stability result in series [2] is given as “Unstable”. In addition, in the series on Norovirus, the EC50 worked out at 0.2 µM. Further, the concentration for half-maximal inhibition (IC50) in series [3] stood at 0.6 µM.
In the case of `CC(C)C[C@H](NC(=O)OCc1ccc(F)cc1)C(=O)N[C@@H](CC1CCNC1=O)C(O)S(=O)(=O)[O-].[Na+]` (stereo partly specified), the Activity entry in series [1] is listed as “Non-toxic”. For the same molecule, in the series on Norovirus, the EC50 worked out at 0.4 µM.
Take `CC(C)C[C@H](NC(=O)OCc1cccc(F)c1)C(=O)N[C@H](C=O)CC1CCNC1=O` (stereo partly specified): the Activity entry in series [1] was “Non-toxic”. Further, the EC50 in the series on Norovirus came out at 0.3 µM. Further, the IC50 in series [3] was 0.7 µM.
In the case of `CC(C)C[C@H](NC(=O)OCc1cccc(F)c1)C(=O)N[C@@H](CC1CCNC1=O)C(O)S(=O)(=O)[O-].[Na+]` (stereo partly specified), the Activity result in series [1] was “Non-toxic”. In addition, the EC50 in the series on Norovirus was determined as 0.2 µM.
In the case of `CC(C)C[C@H](NC(=O)OCCc1ccccc1)C(=O)N[C@H](C=O)CC1CCNC1=O` (stereo partly specified), the Activity result in series [1] is “Non-toxic”. Further, in the series on Norovirus, the EC50 is 1.1 µM. For the same molecule, the half-maximal inhibitory concentration (IC50) in series [3] was found to be 1.9 µM.
As to `CC(C)C[C@H](NC(=O)OCCc1ccccc1)C(=O)N[C@@H](CC1CCNC1=O)C(O)S(=O)(=O)[O-].[Na+]` (stereo partly specified), in series [1], the Activity entry was “Non-toxic”. For the same molecule, the EC50 in the series on Norovirus was found to be 1 µM.
For the molecule `CC(C)C[C@H](NC(=O)OCCC1CCCCC1)C(=O)N[C@H](C=O)CC1CCNC1=O` (stereo partly specified), the Activity result in series [1] is on record as “Toxic”. The EC50 in the series with Norovirus is 0.3 µM. Also, the 50% inhibitory concentration (IC50) in series [3] amounted to 0.6 µM.
As to `CC(C)C[C@H](NC(=O)OCCC1CCCCC1)C(=O)N[C@@H](CC1CCNC1=O)C(O)S(=O)(=O)[O-].[Na+]` (stereo partly specified), in series [1], the Activity entry is “Toxic”. For the same molecule, the EC50 in the series with Norovirus worked out at 0.3 µM.
Regarding `CCOC(=O)N[C@@H](C)C(=O)N[C@@H](CC1CCNC1=O)C(O)(C(=O)NC1CC1)S(=O)(=O)[O-].[Na+]` (stereo partly specified), the Activity result in series [1] was “Non-toxic”. In addition, the EC50 with Norovirus is 0.8 µM. The IC50 in series [3] is 5.3 µM.
Regarding `CC(C)C[C@H](NC(=O)OCc1ccccc1)C(=O)N[C@@H](CC1CCNC1=O)C(O)S(=O)(=O)[O-].[Na+]` (stereo partly specified), in series [1], the Activity result is reported as “Non-toxic”. Moreover, the Stability entry in series [4] and in series [5] was “Stable” throughout. In addition, the EC50 with Norovirus is 0.3 µM.
With `CCC[C@H](NC(=O)OCc1ccccc1)C(=O)N[C@H](C=O)CC1CCNC1=O` (stereo partly specified), the Activity entry in series [1] is on record as “Non-toxic”. Also, in the series on Norovirus, the EC50 was determined as 2.3 µM. Moreover, in series [3], the 50% inhibitory concentration (IC50) was found to be 6.1 µM.
Take `CCC[C@H](NC(=O)OCc1ccccc1)C(=O)N[C@@H](CC1CCNC1=O)C(O)S(=O)(=O)[O-].[Na+]` (stereo partly specified): the Activity result in series [1] is “Non-toxic”. Also, the EC50 with Norovirus worked out at 1.5 µM.
In the case of `CCCC[C@H](NC(=O)OCc1ccccc1)C(=O)N[C@H](C=O)CC1CCNC1=O` (stereo partly specified), in series [1], the Activity entry is reported as “Non-toxic”. In the series on Norovirus, the EC50 turned out to be 1.2 µM. Moreover, the IC50 in series [3] was found to be 4.5 µM.
For the molecule `CCCC[C@H](NC(=O)OCc1ccccc1)C(=O)N[C@@H](CC1CCNC1=O)C(O)S(=O)(=O)[O-].[Na+]` (stereo partly specified), the Activity entry in series [1] is given as “Non-toxic”. Besides, the EC50 with Norovirus was 1.3 µM.
Take `O=C[C@H](CC1CCNC1=O)NC(=O)[C@H](CC1CCCCC1)NC(=O)OCc1ccccc1` (stereo partly specified): in series [1], the Activity result is “Non-toxic”. Also, the EC50 with Norovirus is 0.05 µM. Moreover, in series [3], the IC50 worked out at 0.5 µM.
For `O=C(N[C@@H](CC1CCCCC1)C(=O)N[C@@H](CC1CCNC1=O)C(O)S(=O)(=O)[O-])OCc1ccccc1.[Na+]` (stereo partly specified), the Activity result in series [1] is given as “Non-toxic”. Moreover, in the series with Norovirus, the EC50 is 0.06 µM.
`O=C[C@H](CC1CCNC1=O)NC(=O)[C@H](Cc1ccccc1)NC(=O)OCc1ccccc1` (stereo partly specified): in series [1], the Activity entry is recorded as “Non-toxic”. The EC50 in the series on Norovirus came out at 1.8 µM. Besides, the concentration for half-maximal inhibition (IC50) in series [3] was 5.1 µM.
Take `O=C(N[C@@H](Cc1ccccc1)C(=O)N[C@@H](CC1CCNC1=O)C(O)S(=O)(=O)[O-])OCc1ccccc1.[Na+]` (stereo partly specified): in series [1], the Activity entry is “Non-toxic”. In addition, in the series on Norovirus, the EC50 was 1.1 µM.
In the case of `CC(C)C[C@H](NC(=O)OCc1ccc(F)cc1)C(=O)N[C@H](C=O)CC1CCNC1=O` (stereo partly specified), the Activity entry in series [1] is recorded as “Non-toxic”. In addition, the EC50 with Norovirus worked out at 0.5 µM. In series [3], the 50% inhibitory concentration (IC50) was 1.8 µM.

What is called IC50 is the concentration at which inhibition is half-maximal.
